Test results reported in ChEMBL document CHEMBL3525944, “Nonlinear pharmacokinetics of 5-methoxy-N,N-dimethyltryptamine in mice” (Drug Metab Dispos, 2011).

Legend:
[1] = Half life in wild-type FVB/N mouse at 20 mg/kg, iv by LC-MS/MS analysis; type: ADME, organism-based; set-up: dose 20 mg/kg, route intravenous; settings: in vivo
In short: (§1)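 Male 8-week FVB/N wild-type or CYP2D6-humanized mice (25-30 g) given 5-MeO-DMT oxalate in saline i.v. at 5 µL/g body weight. Serum collected 0-180 min, N = 3 per time point, proteins precipitated with ice-cold acetonitrile containing internal standard, LC-MS/MS. Noncompartmental analysis of composite mean data; t1/2 = 0.693/terminal slope; Vss = CL×AUMC/AUC, CL = dose/AUC0→∞.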

Mus musculus [2] = experiment: AUC (0 to infinity) in CYP2D6-humanized transgenic FVB/N mouse at 10 mg/kg, iv by LC-MS/MS analysis; type: ADME, organism-based, Plasma; set-up: time infinity, dose 10 mg/kg, route intravenous; settings: in vivo
[3] = Clearance in wild-type FVB/N mouse at 20 mg/kg, iv by LC-MS/MS analysis; type: ADME, organism-based; set-up: dose 20 mg/kg, route intravenous; settings: in vivo
[4] = Volume of distribution at steady state in CYP2D6-humanized transgenic FVB/N mouse at 2 mg/kg, iv by LC-MS/MS analysis; type: ADME, organism-based; set-up: dose 2 mg/kg, route intravenous; settings: in vivo, read-out: Vdss; in short: as §1
Mus musculus [5] = experiment: Dose normalized AUC (0 to infinity) in CYP2D6-humanized transgenic FVB/N mouse at 10 mg/kg, ip by LC-MS/MS analysis; type: ADME, organism-based; set-up: dose 10 mg/kg, route intraperitoneal; settings: in vivo
[6] = Volume of distribution at steady state in wild-type FVB/N mouse at 20 mg/kg, iv by LC-MS/MS analysis; type: ADME, organism-based; set-up: dose 20 mg/kg, route intravenous; settings: in vivo, read-out: Vdss; in short: as §1
[7] = Volume of distribution at steady state in wild-type FVB/N mouse at 2 mg/kg, iv by LC-MS/MS analysis; type: ADME, organism-based; set-up: dose 2 mg/kg, route intravenous; settings: in vivo, read-out: Vdss; in short: as §1
[8] = Cmax in wild-type FVB/N mouse at 2 mg/kg, ip by LC-MS/MS analysis; type: ADME, organism-based; set-up: dose 2 mg/kg, route intraperitoneal; settings: in vivo
[9] = Half life in CYP2D6-humanized transgenic FVB/N mouse at 2 mg/kg, iv by LC-MS/MS analysis; type: ADME, organism-based; set-up: dose 2 mg/kg, route intravenous; settings: in vivo
[10] = Cmax in wild-type FVB/N mouse at 10 mg/kg, ip by LC-MS/MS analysis; type: ADME, organism-based; set-up: dose 10 mg/kg, route intraperitoneal; settings: in vivo
[11] = Half life in wild-type FVB/N mouse at 10 mg/kg, iv by LC-MS/MS analysis; type: ADME, organism-based; set-up: dose 10 mg/kg, route intravenous; settings: in vivo
[12] = Volume of distribution at steady state in CYP2D6-humanized transgenic FVB/N mouse at 20 mg/kg, iv by LC-MS/MS analysis; type: ADME, organism-based; set-up: dose 20 mg/kg, route intravenous; settings: in vivo, read-out: Vdss; in short: as §1
Mus musculus [13] = experiment: AUC (0 to infinity) in wild-type FVB/N mouse at 20 mg/kg, iv by LC-MS/MS analysis; type: ADME, organism-based, Plasma; set-up: time infinity, dose 20 mg/kg, route intravenous; settings: in vivo
[14] = Tmax in wild-type FVB/N mouse at 10 mg/kg, ip by LC-MS/MS analysis; type: ADME, organism-based; set-up: dose 10 mg/kg, route intraperitoneal; settings: in vivo
In short: (§2)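 Male 8-week FVB/N wild-type or CYP2D6-humanized mice given 5-MeO-DMT oxalate in saline i.p. at 10 µL/g body weight. Serum sampled 0-180 min, N = 4 per time point, processed by acetonitrile protein precipitation with internal standard, quantified by LC-MS/MS. Tmax taken as observed from composite mean serum concentration-time data.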

Mus musculus [15] = experiment: Dose normalized AUC (0 to infinity) in wild-type FVB/N mouse at 20 mg/kg, ip by LC-MS/MS analysis; type: ADME, organism-based; set-up: dose 20 mg/kg, route intraperitoneal; settings: in vivo
[16] = Bioavailability in CYP2D6-humanized transgenic FVB/N mouse at 10 mg/kg, ip by LC-MS/MS analysis; type: ADME, organism-based; settings: in vivo
Mus musculus [17] = experiment: Dose normalized AUC (0 to infinity) in wild-type FVB/N mouse at 10 mg/kg, iv by LC-MS/MS analysis; type: ADME, organism-based; set-up: dose 10 mg/kg, route intravenous; settings: in vivo
[18] = Ratio of drug level in brain to serum in CYP2D6-humanized transgenic FVB/N mouse at 20 mg/kg, ip by LC-MS/MS analysis; type: ADME, organism-based; set-up: dose 20 mg/kg, route intraperitoneal
In short: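 Mice dosed i.p. with 5-MeO-DMT in saline and killed at 20, 30 or 60 min. Brain homogenized in ice-cold saline and extracted liquid-liquid; serum processed by acetonitrile precipitation. Both quantified by LC-MS/MS (brain range 4.1-3000 nM). Ratio is brain over serum concentration at the same time point.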

[19] = Clearance in CYP2D6-humanized transgenic FVB/N mouse at 20 mg/kg, iv by LC-MS/MS analysis; type: ADME, organism-based; set-up: dose 20 mg/kg, route intravenous; settings: in vivo
[20] = Cmax in CYP2D6-humanized transgenic FVB/N mouse at 10 mg/kg, ip by LC-MS/MS analysis; type: ADME, organism-based; set-up: dose 10 mg/kg, route intraperitoneal; settings: in vivo
[21] = Bioavailability in wild-type FVB/N mouse at 20 mg/kg, ip by LC-MS/MS analysis; type: ADME, organism-based; settings: in vivo
Serum [22] = experiment: Drug recovery in CYP2D6-humanized transgenic FVB/N mouse serum by LC-MS/MS analysis; type: ADME, cell-free
Mus musculus [23] = experiment: Dose normalized AUC (0 to infinity) in CYP2D6-humanized transgenic FVB/N mouse at 10 mg/kg, iv by LC-MS/MS analysis; type: ADME, organism-based; set-up: dose 10 mg/kg, route intravenous; settings: in vivo
Mus musculus [24] = experiment: AUC (0 to infinity) in wild-type FVB/N mouse at 2 mg/kg, ip by LC-MS/MS analysis; type: ADME, organism-based, Plasma; set-up: time infinity, dose 2 mg/kg, route intraperitoneal; settings: in vivo
Serum [25] = experiment: Drug recovery in wild-type FVB/N mouse serum by LC-MS/MS analysis; type: ADME, cell-free
[26] = Clearance in wild-type FVB/N mouse at 2 mg/kg, iv by LC-MS/MS analysis; type: ADME, organism-based; set-up: dose 2 mg/kg, route intravenous; settings: in vivo
[27] = Clearance in wild-type FVB/N mouse at 10 mg/kg, iv by LC-MS/MS analysis; type: ADME, organism-based; set-up: dose 10 mg/kg, route intravenous; settings: in vivo
Mus musculus [28] = experiment: Dose normalized AUC (0 to infinity) in wild-type FVB/N mouse at 10 mg/kg, ip by LC-MS/MS analysis; type: ADME, organism-based; set-up: dose 10 mg/kg, route intraperitoneal; settings: in vivo
Mus musculus [29] = experiment: Dose normalized AUC (0 to infinity) in CYP2D6-humanized transgenic FVB/N mouse at 20 mg/kg, iv by LC-MS/MS analysis; type: ADME, organism-based; set-up: dose 20 mg/kg, route intravenous; settings: in vivo
[30] = Tmax in wild-type FVB/N mouse at 2 mg/kg, ip by LC-MS/MS analysis; type: ADME, organism-based; set-up: dose 2 mg/kg, route intraperitoneal; settings: in vivo; in short: as §2
[31] = Clearance in CYP2D6-humanized transgenic FVB/N mouse at 10 mg/kg, iv by LC-MS/MS analysis; type: ADME, organism-based; set-up: dose 10 mg/kg, route intravenous; settings: in vivo
[32] = Volume of distribution at steady state in wild-type FVB/N mouse at 10 mg/kg, iv by LC-MS/MS analysis; type: ADME, organism-based; set-up: dose 10 mg/kg, route intravenous; settings: in vivo, read-out: Vdss; in short: as §1
[33] = Tmax in CYP2D6-humanized transgenic FVB/N mouse at 20 mg/kg, ip by LC-MS/MS analysis; type: ADME, organism-based; set-up: dose 20 mg/kg, route intraperitoneal; settings: in vivo; in short: as §2
[34] = Cmax in CYP2D6-humanized transgenic FVB/N mouse at 20 mg/kg, ip by LC-MS/MS analysis; type: ADME, organism-based; set-up: dose 20 mg/kg, route intraperitoneal; settings: in vivo
Mus musculus [35] = experiment: AUC (0 to infinity) in wild-type FVB/N mouse at 20 mg/kg, ip by LC-MS/MS analysis; type: ADME, organism-based, Plasma; set-up: time infinity, dose 20 mg/kg, route intraperitoneal; settings: in vivo

Molecule COc1ccc2[nH]cc(CCN(C)C)c2c1.O=C(O)C(=O)O has a half-life [1] of 15 min, an AUC (Mus musculus [2]) of 369 µmol·min/L and a clearance [3] of 100 mL/min/kg. It also gave a Vd [4] of 2.55 L/kg, an AUC/dose (Mus musculus [5]) of 4.92 kg·min/L and a Vd [6] of 1.84 L/kg. For the same molecule, the Vd [7] was 2.27 L/kg, the Cmax [8] was 1.31 µM and the half-life [9] was 8.4 min. For the same molecule, the Cmax [10] was 7 µM, the half-life [11] was 12 min and the Vd [12] was 2.18 L/kg. The AUC (Mus musculus [13]) was 920 µmol·min/L, the Tmax [14] was 5 min and the AUC/dose (Mus musculus [15]) was 7.13 kg·min/L. The bioavailability [16] was 61%, the AUC/dose (Mus musculus [17]) was 10.6 kg·min/L and the Kp [18] was 3.2. For the same molecule, the clearance [19] was 110 mL/min/kg, the Cmax [20] was 8.93 µM and the bioavailability [21] was 71%. The Drug recovery (Serum [22]) was 62%, the AUC/dose (Mus musculus [23]) was 8.1 kg·min/L and the AUC (Mus musculus [24]) was 24.9 µmol·min/L. The Drug recovery (Serum [25]) was 62%, the clearance [26] was 190 mL/min/kg and the clearance [27] was 94 mL/min/kg. It also gave an AUC/dose (Mus musculus [28]) of 5.03 kg·min/L, an AUC/dose (Mus musculus [29]) of 9.45 kg·min/L and a Tmax [30] of 3 min. The clearance [31] was 120 mL/min/kg, the Vd [32] was 2.08 L/kg and the Tmax [33] was 5 min. For the same molecule, the Cmax [34] was 18.3 µM and the AUC (Mus musculus [35]) was 654 µmol·min/L.
